Data set [1] has as its system HBV DNA replication in HepAD38 cells. Briefly: Anti-HBV activity, 7-day assay in HepAD38 cells. The format is cell-based, hepatitis B virus. As to conditions: for EC50 / EC90: Hepatitis B virus, HePAD38, 168 h; for EC50: read-out: Anti-HBV activity EC50; for EC90: read-out: Anti-HBV activity EC90; for fold increase of anti-HBV potency compared to GLP-26: HepAD38 EC50 relative to reference GLP-26.

The nature of data set [2]: Cytotoxicity, CellTiter 96 assay in PBM cells. Format: cell-based, human. As to conditions: human, peripheral blood mononuclear (PBM) cells. The essentials: (§1)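 Colorimetric non-radioactive cell proliferation read-out (CellTiter 96). CC50 is the test compound concentration that inhibited cell growth by 50%.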
The nature of data set [3]: Cytotoxicity, CellTiter 96 assay in CEM cells. The format is cell-based, human. The conditions noted are these: human, T lymphoblast (CEM) cells. The essentials: as §1
A short description of data set [4]: Cytotoxicity, CellTiter 96 assay in Vero cells. The conditions noted are these: African green monkey, kidney (Vero) cells. Format: cell-based, African green monkey. The essentials: as §1
Data set [5] in a line: Cytotoxicity, CellTiter 96 assay in HepG2 cells. As to conditions: human, hepatocellular carcinoma (HepG2) cells. Format: cell-based, human. Summed up: as §1

SMILES strings stand for the structures. A value given as a limit tells only on which side of the number the result lay.

By EC50 is commonly meant the concentration giving half of the maximal effect. The EC90 is the concentration at which the effect reaches the 90% level. The CC50 is the concentration that lowers cell viability or growth by half. High values mean better tolerance by the cells, low ones harm at low concentration. Consider `C#CCNC(=O)C(=O)c1c(C)c(C(=O)Nc2ccc(F)c(F)c2)n(CC)c1C` [Compound 5a, N-(3,4-Difluorophenyl)-1-ethyl-3,5-dimethyl-4-(2-oxo-2-(prop-2-yn-1-ylamino)acetyl)-1H-pyrrole-2-carboxamide], for which the EC50 in data set [1] is 0.0071 ± 0.0062 µM. Besides, the 90% effect concentration (EC90) in data set [1] was found to be 0.0494 ± 0.0129 µM. Further, the CC50 in data set [2], in data set [3], in data set [4] and in data set [5] was more than 100 µM each time.
With `C#CCNC(=O)C(=O)c1c(C)c(C(=O)Nc2ccc(F)c(F)c2)n(CCC)c1C` [Compound 5b, N-(3,4-Difluorophenyl)-3,5-dimethyl-4-(2-oxo-2-(prop-2-yn-1-ylamino)acetyl)-1-propyl-1H-pyrrole-2-carboxamide], in data set [1], the concentration giving a half-maximal response (EC50) came to 0.0091 ± 0.0037 µM. In addition, the EC90 in data set [1] was 0.044 ± 0.021 µM. Also, the CC50 in data set [2], in data set [3], in data set [4] and in data set [5] was more than 100 µM each time.
In the case of `C#CCNC(=O)C(=O)c1c(C)c(C(=O)Nc2ccc(F)c(F)c2)n(CCCC)c1C` [Compound 5c, 1-Butyl-N-(3,4-difluorophenyl)-3,5-dimethyl-4-(2-oxo-2-(prop-2-yn-1-ylamino)acetyl)-1H-pyrrole-2-carboxamide], the concentration giving a half-maximal response (EC50) in data set [1] is 0.0874 ± 0.0037 µM. Besides, the EC90 in data set [1] was 0.556 ± 0.147 µM. Moreover, the CC50 in data set [2], in data set [3], in data set [4] and in data set [5] was more than 100 µM each time.
On to `C#CCNC(=O)C(=O)c1c(C)c(C(=O)Nc2ccc(F)c(F)c2)n(CC=C)c1C` [Compound 5d, 1-Allyl-N-(3,4-difluorophenyl)-3,5-dimethyl-4-(2-oxo-2-(prop-2-yn-1-ylamino)acetyl)-1H-pyrrole-2-carboxamide], for which the EC50 in data set [1] came out at 0.003 ± 0.0014 µM. Besides, in data set [1], the 90% effect concentration (EC90) was 0.128 ± 0.15 µM. Moreover, the CC50 in data set [2], in data set [3], in data set [4] and in data set [5] was more than 100 µM throughout.
As for `C#CCNC(=O)C(=O)c1c(C)c(C(=O)Nc2ccc(F)c(F)c2)n(C2CC2)c1C` [Compound 5e, 1-Cyclopropyl-N-(3,4-difluorophenyl)-3,5-dimethyl-4-(2-oxo-2-(prop-2-yn-1-ylamino)acetyl)-1H-pyrrole-2-carboxamide], the EC50 in data set [1] stood at 0.0075 ± 0.0078 µM. The EC90 in data set [1] was 0.0415 ± 0.012 µM. The CC50 in data set [2], in data set [3], in data set [4] and in data set [5] was more than 100 µM in each case.
As to `C#CCNC(=O)C(=O)c1c(C)c(C(=O)Nc2ccc(F)c(F)c2)n(CC2CC2)c1C` [Compound 5f, 1-(Cyclopropylmethyl)-N-(3,4-difluorophenyl)-3,5-dimethyl-4-(2-oxo-2-(prop-2-yn-1-ylamino)acetyl)-1H-pyrrole-2-carboxamide], the EC50 in data set [1] is 0.0522 ± 0.0271 µM. For the same compound, the EC90 in data set [1] came to 0.0522 ± 0.0271 µM. The CC50 in data set [2], in data set [3], in data set [4] and in data set [5] was more than 100 µM in each case.
As to `C#CCNC(=O)C(=O)c1c(C)c(C(=O)Nc2ccc(F)c(F)c2)n(CC#C)c1C` [Compound 5g, N-(3,4-Difluorophenyl)-3,5-dimethyl-4-(2-oxo-2-(prop-2-yn-1-ylamino)acetyl)-1-(prop-2-yn-1-yl)-1H-pyrrole-2-carboxamide], in data set [1], the “fold increase of anti-HBV potency compared to GLP-26” value (shortened to “fold increase of anti-HBV potency”) is more than 5 fold. Further, the EC50 in data set [1] was determined as 0.00088 ± 0.00043 µM. Moreover, in data set [1], the EC90 was 0.0103 ± 0.006 µM. The CC50 in data set [2], in data set [3], in data set [4] and in data set [5] was more than 100 µM in each case.
In the case of `C#CCNC(=O)C(=O)c1c(C)c(C(=O)Nc2ccc(F)c(F)c2)n(CC#CC)c1C` [Compound 5h, 1-(But-2-yn-1-yl)-N-(3,4-difluorophenyl)-3,5-dimethyl-4-(2-oxo-2-(prop-2-yn-1-ylamino)acetyl)-1H-pyrrole-2-carboxamide], the EC50 in data set [1] came out at 0.0452 ± 0.0201 µM. The EC90 in data set [1] came to 0.395 ± 0.327 µM. Further, the CC50 in data set [2], in data set [3], in data set [4] and in data set [5] was more than 100 µM each time.
Consider `C#CCNC(=O)C(=O)c1c(C)c(C(=O)Nc2ccc(F)c(F)c2)n(CC#CCC)c1C` [Compound 5i, N-(3,4-Difluorophenyl)-3,5-dimethyl-4-(2-oxo-2-(prop-2-yn-1-ylamino)acetyl)-1-(pent-2-yn-1-yl)-1H-pyrrole-2-carboxamide], for which the EC50 in data set [1] worked out at 0.826 ± 0.172 µM. The concentration for an effect of 90% (EC90) in data set [1] was determined as 3.69 µM. Besides, the CC50 in data set [2], in data set [3], in data set [4] and in data set [5] was more than 100 µM each time.
In the case of `C#CCNC(=O)C(=O)c1c(C)c(C(=O)Nc2ccc(F)c(F)c2)n(Cc2ccccc2)c1C` [Compound 5j, 1-Benzyl-N-(3,4-difluorophenyl)-3,5-dimethyl-4-(2-oxo-2-(prop-2-yn-1-ylamino)acetyl)-1H-pyrrole-2-carboxamide], the EC50 in data set [1] worked out at 2.52 µM. Also, the 90% effect concentration (EC90) in data set [1] is more than 10 µM. For the same compound, the CC50 in data set [2], in data set [3], in data set [4] and in data set [5] was more than 100 µM throughout.
Take `C#CC(C)(C)NC(=O)C(=O)c1c(C)c(C(=O)Nc2ccc(F)c(F)c2)n(C)c1C` [Compound 9a, N-(3,4-Difluorophenyl)-1,3,5-trimethyl-4-(2-((2-methylbut-3-yn-2-yl)amino)-2-oxoacetyl)-1H-pyrrole-2-carboxamide]: in data set [1], the “fold increase of anti-HBV potency” value is given as 5–30 fold. Besides, the EC50 in data set [1] was 0.00071 ± 0.00022 µM. Further, the EC90 in data set [1] was determined as 0.0082 ± 0.0006 µM. Moreover, the CC50 in data set [2] was 64 ± 26 µM; in data set [3] it was 25 ± 2 µM; in data set [4], more than 100 µM; in data set [5] it was 91 ± 12 µM.
In the case of `C#CC(C)(CC)NC(=O)C(=O)c1c(C)c(C(=O)Nc2ccc(F)c(F)c2)n(C)c1C` (centres unmarked) [Compound 9b, N-(3,4-Difluorophenyl)-1,3,5-trimethyl-4-(2-(3-methylpent-1-yn-3-ylamino)-2-oxoacetyl)-1H-pyrrole-2-carboxamide], in data set [1], the “fold increase of anti-HBV potency” value was 5–30 fold. Moreover, the EC50 in data set [1] is 0.00015 ± 7e-05 µM. Further, the EC90 in data set [1] worked out at 0.0068 ± 0.0034 µM. For the same compound, the CC50 came to 61 ± 43 µM in data set [2], 10 ± 3 µM in data set [3], 64 ± 16 µM in data set [4] and 84 ± 11 µM in data set [5].
As to `C#CC(CC)(CC)NC(=O)C(=O)c1c(C)c(C(=O)Nc2ccc(F)c(F)c2)n(C)c1C` [Compound 9c, N-(3,4-Difluorophenyl)-4-(2-(3-ethylpent-1-yn-3-ylamino)-2-oxoacetyl)-1,3,5-trimethyl-1H-pyrrole-2-carboxamide], the “fold increase of anti-HBV potency” value in data set [1] is given as 5–30 fold. Besides, the EC50 in data set [1] was determined as 0.0005 ± 0.0003 µM. Moreover, the EC90 in data set [1] stood at 0.0046 ± 0.0023 µM. The CC50 came to 26 ± 14 µM in data set [2], 16 µM in data set [3], 42 µM in data set [4] and 44 ± 35 µM in data set [5].
With `C#CC1(NC(=O)C(=O)c2c(C)c(C(=O)Nc3ccc(F)c(F)c3)n(C)c2C)CC1` [Compound 9d, N-(3,4-Difluorophenyl)-4-(2-(1-ethynylcyclopropylamino)-2-oxoacetyl)-1,3,5-trimethyl-1H-pyrrole-2-carboxamide], in data set [1], the “fold increase of anti-HBV potency” value is listed as 5–30 fold. Besides, in data set [1], the concentration giving a half-maximal response (EC50) was found to be 0.0008 ± 0.0007 µM. The EC90 in data set [1] amounted to 0.0061 ± 0.0022 µM. The CC50 in data set [2], in data set [3], in data set [4] and in data set [5] was more than 100 µM in each case.

Source of the values: article PMC10765384 (Bioorganic chemistry, 2023).
